Results published in ChEMBL document CHEMBL2157916, “Design and synthesis of potent hydroxyethylamine (HEA) BACE-1 inhibitors carrying prime side 4,5,6,7-tetrahydrobenzazole and 4,5,6,7-tetrahydropyridinoazole templates” (Bioorg Med Chem Lett, 2012).

How the values were obtained:
[1] = Intrinsic clearance in human liver microsomes; assay type: ADME, Microsome; conditions: read-out: CLH
[2] = Apparent permeability across human Caco2 cells; assay type: ADME, cell-based; conditions: Caco-2
[3] = Drug uptake in C57/B1 mouse brain at 20 umol/kg, iv up to 6 hrs; assay type: ADME, organism-based; conditions: read-out: Drug uptake
Method in brief: (§1)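 Male C57/B1 mice dosed iv at 20 μmol/kg. Brain and plasma exposure measured 0.5 h after dose, with brain levels followed up to 6 h after dose.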

[4] = Drug uptake in C57/B1 mouse brain at 20 umol/kg, iv at 0.5 hrs; assay type: ADME, organism-based; conditions: read-out: Drug uptake; method in brief: as §1
[5] = Ratio of drug uptake in brain to plasma in C57/B1 mouse at […], sc administered for 24 hrs; assay type: ADME, organism-based; conditions: read-out: BPR
[6] = Plasma concentration in C57/B1 mouse at 20 umol/kg, iv at 0.5 hrs; assay type: ADME, organism-based; method in brief: as §1
[7] = Plasma concentration in C57/B1 mouse at […], sc administered for 24 hrs; assay type: ADME, organism-based

Row | SMILES | microsomal CLint [1] | Papp [2] | concentration at 6 h [3] | concentration at 0.5 h [4] | Kp at 24 h [5] | concentration at 0.5 h [6] | concentration at 24 h [7]
1 | CC(=O)N[C@@H](Cc1ccccc1)[C@H](O)CN[C@H]1CC(C)(C)Oc2ccc(CC(C)(C)C)cc21 | 200 µL/min/mg | 21 ×10⁻⁶ cm/s | – | – | – | – | –
2 | CC(=O)N[C@@H](Cc1ccccc1)[C@H](O)CNC1CC(C)(C)Oc2sc(CC(C)(C)C)cc21 (mixture of isomers) | 82 µL/min/mg | 5.6 ×10⁻⁶ cm/s | – | – | – | – | –
3 | CC(=O)N[C@@H](Cc1ccccc1)[C@H](O)CNC1CC(C)(C)Cc2[nH]c(CC(C)(C)C)nc21 (mixture of isomers) | 15 µL/min/mg | – | – | – | – | – | –

The next lines start with the values.

Row | microsomal CLint [1] | Papp [2] | concentration at 6 h [3] | concentration at 0.5 h [4] | Kp at 24 h [5] | concentration at 0.5 h [6] | concentration at 24 h [7] | SMILES
4 | 16 µL/min/mg | 1.6 ×10⁻⁶ cm/s | – | – | – | – | – | CC(=O)N[C@@H](Cc1ccccc1)[C@H](O)CN[C@H]1CC(C)(C)Cc2nn(CC(C)C)cc21
5 | 70 µL/min/mg | 5 ×10⁻⁶ cm/s | – | – | – | – | – | CC(=O)N[C@@H](Cc1ccccc1)[C@H](O)CN[C@H]1CC(C)(C)Cn2nc(CC(C)(C)C)cc21
6 | 25 µL/min/mg | 1.5 ×10⁻⁶ cm/s | 68 nM | 200 nM | 0.69 | 4750 nM | 450 nM | CC(=O)N[C@@H](Cc1ccccc1)[C@H](O)CNC1CC(C)(C)Cc2nn(CC(C)(C)C)cc21 (mixture of isomers)
